Data published in ChEMBL document CHEMBL3351525, “Synthesis of tripeptides containing D-Trp substituted at the indole ring, assessment of opioid receptor binding and in vivo central antinociception” (J Med Chem, 2014).
The source made the active and inactive calls. Where a SMILES comes first, the peptide text is derived from it. [ ]: non-standard residue; d: D form.

Tests used:
[1] = biological target: Mu-type opioid receptor (Homo sapiens, UniProt P35372); assay: Displacement of [3H]DAMGO from human mu opioid receptor expressed in HEK293 cells by scintillation counting; type: cell-based
Chain of Mu-type opioid receptor (P35372 whole entry): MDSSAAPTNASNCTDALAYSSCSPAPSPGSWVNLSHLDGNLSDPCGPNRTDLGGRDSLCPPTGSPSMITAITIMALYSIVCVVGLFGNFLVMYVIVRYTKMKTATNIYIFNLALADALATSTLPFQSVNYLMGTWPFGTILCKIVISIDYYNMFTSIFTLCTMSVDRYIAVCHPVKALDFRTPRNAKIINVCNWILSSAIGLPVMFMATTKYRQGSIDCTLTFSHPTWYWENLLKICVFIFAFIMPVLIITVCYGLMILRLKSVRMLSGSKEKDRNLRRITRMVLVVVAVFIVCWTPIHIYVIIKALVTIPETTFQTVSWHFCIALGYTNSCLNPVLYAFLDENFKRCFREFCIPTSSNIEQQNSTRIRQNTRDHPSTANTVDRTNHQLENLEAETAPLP

[2] = system: Mus musculus; assay: Antinociceptive activity in CD-1 mouse assessed as increase in tail-flick latency period at 20 mg/kg, ip at 15 mins by tail flick test; type: functional; conditions: for MPE: route intraperitoneal
[3] = system: Mus musculus; assay: Antinociceptive activity in CD-1 mouse assessed as increase in tail-flick latency period at 20 mg/kg, ip at 30 mins by tail flick test; type: functional; conditions: for MPE: route intraperitoneal
[4] = system: Mus musculus; assay: Toxicity in icv dosed CD-1 mouse assessed as locomotor activity; type: organism-based; conditions: in vivo, icv_or_intrathecal
[5] = system: Mus musculus; assay: Toxicity in icv dosed CD-1 mouse assessed as circling behavior; type: organism-based; conditions: in vivo, icv_or_intrathecal
[6] = system: Mus musculus; assay: Toxicity in icv dosed CD-1 mouse assessed as straub tail; type: organism-based; conditions: in vivo, icv_or_intrathecal
[7] = system: Mus musculus; assay: Toxicity in icv dosed CD-1 mouse assessed as grooming; type: organism-based; conditions: in vivo, icv_or_intrathecal
[8] = biological target: Delta-type opioid receptor (Homo sapiens, UniProt P41143); assay: Displacement of [3H]diprenorphine from human delta opioid receptor expressed in HEK293 cells by scintillation counting; type: cell-based
Chain of Delta-type opioid receptor (P41143 whole entry): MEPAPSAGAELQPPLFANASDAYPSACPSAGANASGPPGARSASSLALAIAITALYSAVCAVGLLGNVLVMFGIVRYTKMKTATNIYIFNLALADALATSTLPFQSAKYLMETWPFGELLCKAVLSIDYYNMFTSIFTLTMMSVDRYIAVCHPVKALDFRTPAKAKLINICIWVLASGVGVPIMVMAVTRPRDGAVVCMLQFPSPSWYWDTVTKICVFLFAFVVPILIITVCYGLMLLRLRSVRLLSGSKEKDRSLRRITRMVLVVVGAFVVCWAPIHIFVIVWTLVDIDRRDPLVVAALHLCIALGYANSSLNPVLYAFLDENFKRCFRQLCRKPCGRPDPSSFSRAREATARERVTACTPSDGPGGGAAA

[9] = biological target: Kappa-type opioid receptor (Homo sapiens, UniProt P41145); assay: Displacement of [3H]U69593 from human kappa opioid receptor expressed in HEK293 cells by scintillation counting; type: cell-based
Chain of Kappa-type opioid receptor (P41145 whole entry): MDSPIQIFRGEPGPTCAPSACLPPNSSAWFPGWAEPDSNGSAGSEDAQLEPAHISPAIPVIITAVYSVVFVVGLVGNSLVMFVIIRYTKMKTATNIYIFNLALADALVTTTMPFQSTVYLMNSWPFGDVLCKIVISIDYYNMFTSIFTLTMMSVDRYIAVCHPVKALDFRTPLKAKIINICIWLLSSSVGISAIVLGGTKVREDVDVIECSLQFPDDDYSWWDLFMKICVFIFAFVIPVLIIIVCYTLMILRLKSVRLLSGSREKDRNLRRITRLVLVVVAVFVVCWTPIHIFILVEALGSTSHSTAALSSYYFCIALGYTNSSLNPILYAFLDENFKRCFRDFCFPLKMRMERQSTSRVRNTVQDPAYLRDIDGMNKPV

[10] = system: Mus musculus; assay: Antinociceptive activity in CD-1 mouse assessed as increase in tail-flick latency period at 40 mg/kg, ip at 30 mins by tail flick test; type: functional; conditions: route intraperitoneal
[11] = system: Mus musculus; assay: Antinociceptive activity in ip dosed CD-1 mouse assessed as increase in tail-flick latency period at 30 mins by tail flick test; type: functional, organism-based
How it was run: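 Tail immersed in 52 ± 0.5 °C water; withdrawal latency measured. Pre-treatment control latency recorded; mice not flicking within 5 s excluded. Vehicle or peptide given ip at 10, 20 or 40 mg/kg. Latency read at 5, 15, 30, 45 and 60 min post-dose, 10 s cutoff. Response expressed as % maximal possible effect (MPE%).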

[12] = system: Mus musculus; assay: Antinociceptive activity in icv dosed CD-1 mouse assessed as increase in tail-flick latency period at 10 mins by tail flick test; type: functional, organism-based
How it was run: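 Hot-water (52 ± 0.5 °C) tail-immersion test after icv injection at 2.5, 5 or 10 μg/mouse, compared with vehicle. Withdrawal latency measured with a 10 s cutoff. Response expressed as % maximal possible effect (MPE%).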

[13] = system: Mus musculus; assay: Antinociceptive activity in CD-1 mouse assessed as increase in tail-flick latency period at 2.5 microg, icv at 10 mins by tail flick test; type: functional
[14] = system: Mus musculus; assay: Antinociceptive activity in CD-1 mouse assessed as increase in tail-flick latency period at 5 microg, icv at 10 mins by tail flick test; type: functional
[15] = system: Mus musculus; assay: Antinociceptive activity in CD-1 mouse assessed as increase in tail-flick latency period at 10 microg, icv at 10 mins by tail flick test; type: functional
[16] = Stability in mouse serum assessed as drug degradation after 3 hrs incubation; type: ADME; conditions: read-out: Drug degradation
How it was run: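 Peptide incubated in mouse serum for 3 h; degradation assessed.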

Ki [1] [nM] | SMILES | Activity [4] | Activity [5] | Activity [6] | Activity [7] | Ki [8] [nM] | Ki [9] [nM] | also measured
> 100000 | CC(=O)N[C@H](Cc1c(C)[nH]c2ccc(Cl)cc12)C(=O)N[C@@H](Cc1ccccc1)C(=O)NCC(N)=O | – | – | – | – | – | – | –
20.8 | CC(=O)N[C@H](Cc1c[nH]c2ccc(Cl)cc12)C(=O)N[C@@H](Cc1ccccc1)C(=O)NCC(N)=O | – | – | – | – | – | – | –
> 100000 | CC(=O)N[C@H](Cc1c[nH]c2c(C)cccc12)C(=O)N[C@@H](Cc1ccccc1)C(=O)NCC(N)=O | – | – | – | – | – | – | –
– | CC(=O)N[C@H](Cc1c[nH]c2ccccc12)C(=O)N[C@@H](Cc1ccccc1)C(=O)NCC(N)=O (Ac-[dW]-Phe-Gly-NH2) | Non-toxic | Non-toxic | Non-toxic | Non-toxic | – | – | MPE [2]: 19%; MPE [3]: 37%
5.7 | CC(=O)N[C@H](Cc1c[nH]c2cc(F)ccc12)C(=O)N[C@@H](Cc1ccccc1)C(=O)NCC(N)=O | – | – | – | – | – | – | –
114 | CC(=O)N[C@H](Cc1c[nH]c2ccc(Br)cc12)C(=O)N[C@@H](Cc1ccccc1)C(=O)NCC(N)=O | – | – | – | – | > 100000 | > 100000 | –
> 100000 | CC(=O)N[C@H](Cc1c[nH]c2ccc(F)cc12)C(=O)N[C@@H](Cc1ccccc1)C(=O)NCC(N)=O | – | – | – | – | – | – | –
314 | CC(=O)N[C@H](Cc1c(C)[nH]c2ccccc12)C(=O)N[C@@H](Cc1ccccc1)C(=O)NCC(N)=O | – | – | – | – | > 100000 | > 100000 | –
> 100000 | CC(=O)N[C@H](Cc1c[nH]c2cc(Cl)ccc12)C(=O)N[C@@H](Cc1ccccc1)C(=O)NCC(N)=O | – | – | – | – | – | – | –
426 | CC(=O)N[C@H](Cc1c[nH]c2ccc(C)cc12)C(=O)N[C@@H](Cc1ccccc1)C(=O)NCC(N)=O | – | – | – | – | > 100000 | > 100000 | –
– | CC(=O)N[C@H](Cc1c[nH]c2ccccc12)C(=O)N[C@@H](Cc1ccccc1)C(N)=O (Ac-[dW]-Phe-NH2) | Non-toxic | Non-toxic | Non-toxic | Non-toxic | – | – | Activity [2]: inactive; Activity [3]: inactive

SMILES | Ki [1] [nM] | Activity [4] | Activity [5] | Activity [6] | Activity [7] | Ki [8] [nM] | Ki [9] [nM] | also measured
CC(=O)N[C@H](Cc1c[nH]c2ccc([N+](=O)[O-])cc12)C(=O)N[C@@H](Cc1ccccc1)C(=O)NCC(N)=O | 51.9 | Non-toxic | Non-toxic | Non-toxic | Non-toxic | > 100000 | > 100000 | MPE [10]: 48%; Activity [11]: Dose-dependent effect; Activity [12]: Dose-dependent effect; Activity [13]: 25%; Activity [14]: 49%; Activity [15]: 47%; metabolised at 3 h [16]: 7%
CC(=O)N[C@H](Cc1c(C)[nH]c2c(Br)cccc12)C(=O)N[C@@H](Cc1ccccc1)C(=O)NCC(N)=O | 4.03 | Non-toxic | Non-toxic | Non-toxic | Non-toxic | > 100000 | > 100000 | MPE [2]: 33%; MPE [3]: 32%
CC(=O)N[C@H](Cc1c[nH]c2c(Br)cccc12)C(=O)N[C@@H](Cc1ccccc1)C(=O)NCC(N)=O | 190 | – | – | – | – | > 100000 | > 100000 | –
O=C1CNC(=O)[C@H](Cc2ccccc2)NC(=O)[C@@H](Cc2c[nH]c3ccccc23)NC(=O)CNC(=O)[C@H](Cc2ccc(O)cc2)N1 | 3.6 | Non-toxic | Non-toxic | Non-toxic | Non-toxic | 24 | > 100000 | MPE [2]: 22%; MPE [3]: 32%; metabolised at 3 h [16]: < 10%
